Source: PubChem
The entries come from a sample that favours hits as a whole.
CHOP inhibitor = inhibitors of CHOP promoter induction, primary screen, cell-based, unfolded protein response, luciferase reporter; CHO-K1 CHOP-promoter luciferase, tunicamycin-induced, 15-18 h; inhibition, % at 10 µM; 220,000 compounds, 3.8% hits; AID 2732, 2010;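 active = compounds that reduced the stress-induced luciferase reporter signal by more than about 70% of percent inhibition, limit read from the data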;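 note: 0% = tunicamycin plus vehicle and 100% = wells without tunicamycin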
XBP1 UPR activ = activators of adaptive XBP1 UPR arm, primary screen, cell-based, CHO-XBP1 luciferase reporter, luminescence, uHTS; AID 463104, 2010; activation, % at 20 µM; 330,000 compounds, 0.33% hits; IRE1-XBP1 UPR activation; percent of tunicamycin response, DMSO as zero;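 active = versus positive control, 20 µM dose yields 30% or more activation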;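 note: 100% = tunicamycin at 10 µg/mL and 0% = DMSO only wells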
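assay system = CHO-XBP1 luciferase reporter cells | amount = 1000 cells/well | buffer or medium = F12 plus 10% FBS | compound dosing = single point, 20 µM final compound, 1% DMSO | incubation = 16-18 h cell attachment at 37 °C, then 6 h compound exposure | detection = Steady-Glo luminescence read | controls = tunicamycin 10 µg/mL and vehicle-only wells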
hiPSC survival = enhancers of single-cell hiPSC survival, primary screen, ATPlite luminescence; 100% = ROCK inhibitor wells, 0% = DMSO; survival enhancement, % at 20 µM; 360,000 compounds, 0.044% hits; in the data active = survival enhancement above about 18%;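 note: cells exposed to compounds for 16 hours before the ATP read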
CHOP UPR activ = activators of apoptotic CHOP UPR arm, primary screen, cell-based, CHO-CHOP luciferase reporter, luminescence, uHTS; UPR activation; percent of tunicamycin response over DMSO baseline; activation, % at 10 µM; 330,000 compounds, 0.34% hits;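 active = at 10 µM dose, activation of 40% or more, normalized to positive control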;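 note: 100% = tunicamycin at 10 µg/mL and 0% = DMSO alone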
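assay system = CHO CHOP reporter cells | amount = 500 CHO-CHOP cells per well | buffer or medium = F12 with 10% FBS | incubation = 16-18 h cell attachment, then 6 h compound exposure, 37 °C | detection = luminescence read with Steady-Glo | read-out = percent activation relative to tunicamycin control | controls = tunicamycin high control, DMSO low control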
Cardio protect = cardioprotection against H2O2-induced cell death, primary screen, uHTS, H9c2 cells, ATPLite luminescence; H9c2 cardiomyocytes, H2O2 injury protection, 2 h; protection from H2O2 cell death, % at 20 µM; 360,000 compounds, 0.63% hits; AID 588492, 2011;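 active = compounds giving at least 50% protection of heart cells from peroxide-induced death in the single-dose screen, raw or plate-pattern-corrected value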;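 note: 0% = DMSO wells with peroxide and 100% = DMSO wells without peroxide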
An asterisk follows results filed as active; · = not tested or not shown.

SMILES	CHOP inhibitor	XBP1 UPR activ	hiPSC survival	CHOP UPR activ	Cardio protect
COc1ccc(-c2cc(C(F)(F)F)nc(NCc3cccs3)n2)cc1	17.6	-1.3	0.3	1.1	-15.4
CCc1ccc(NC(=O)c2c(C(=O)Nc3ccccc3)sc3nc(C)cc(=O)n23)cc1	82.4*	-1.8	0.4	2.7	3.0
NC(=S)N1OC[C@@H]2COc3ccc4ccccc4c3[C@@H]21	76.9*	-4.1	0.6	-5.5	-0.2
CN(C)c1nc(N)nc(CSc2nnnn2-c2ccc(Cl)cc2)n1	·	·	6.7	·	-3.2
Cc1oc2ccc(O)c(CN3CCOCC3)c2c1C(=O)c1ccc(Cl)cc1	71.4*	6.4	-2.3	1.4	2.0
Cc1ccccc1N=C(NOCc1ccc(Cl)cc1Cl)c1nonc1N	84.8*	0.1	1.1	0.2	-21.0
CCOC(=O)Cn1nnc(-c2ccc(OCC(C)C)cc2)n1	70.5*	1.3	1.6	-0.3	-4.9
CC1C(c2ccc3c(c2)OCO3)c2cc3c(cc2OC1N1CCOCC1)OCO3 (stereo not given)	·	·	-0.4	·	-0.5
O=C(NNc1ccccn1)C(c1ccccc1)c1ccccc1	0.9	4.0	-2.4	0.4	1.7
CC1Cc2ccccc2N1C(=O)Cc1cccs1 (stereo not given)	70.6*	0.7	-0.6	-0.2	-4.7
S=C(NCCC(c1ccccc1)c1ccccc1)Nc1ccccc1Cl	-0.7	-2.4	-3.3	0.7	-8.4
CC1(C(=O)O)CCCN1C(=O)c1ccco1 (stereo not given)	·	·	5.2	·	-1.0
CCOc1ncccc1C(=O)OC(C)C(=O)Nc1ccc(N2CCOCC2)cc1 (stereo not given)	·	3.5	-1.6	0.8	4.0
Cc1cccc(N(C)c2cc(-c3ccc(F)cc3)nc3ccnn23)c1	·	·	4.0	·	-6.6
Clc1cccc(CNc2ccn3nc(-c4cccc(OCc5ccccc5)c4)cc3n2)c1	·	·	-0.1	·	-8.1
COc1ccc(C(=O)Nc2cccc3cccnc23)cc1OC	19.3	2.8	-1.8	0.1	25.0
COC(=O)c1sccc1NC(=O)c1cc(-c2cc(C)ccc2C)nc2ccccc12	92.8*	0.2	-1.9	1.2	-1.3
CC(C)CSc1nnc(N)s1	18.1	-0.1	5.5	1.0	15.6
Cc1occc1C(=O)N/N=C/c1ccc(OCc2ccccc2)cc1	71.2*	2.2	-0.3	2.4	-9.1
CCOn1c(=O)c[n+]([O-])c2ccccc21	-4.3	-4.7	0.8	-0.1	3.3
CN(C)c1ncnc2c1ncn2[C@H]1CN(Cc2ccc(-c3ccccc3)cc2)C[C@@H](CO)O1	·	·	-1.8	·	-5.7
Cc1ccc(CNc2ncnc3ccc(-c4ccoc4C)cc23)o1	·	·	12.1	·	-26.6
COc1cccc(OCCCOc2ccccc2C(C)C)c1	71.1*	-2.5	-2.7	-0.5	-16.9
NC(=O)C(=CNc1nc(-c2ccc(Cl)c(Cl)c2)cs1)C(N)=O	3.5	·	·	·	·
COc1ccc(-c2nc(C#N)c(NCCc3ccccc3)o2)cc1	89.6*	1.9	2.8	3.3	-3.5
SMILES	CHOP inhibitor	XBP1 UPR activ	hiPSC survival	CHOP UPR activ	Cardio protect
N#C/C(=C\c1cn(Cc2ccc(F)cc2)c2ccccc12)C(=O)NCc1ccco1	77.2*	0.4	-1.7	-1.5	-8.2
C=CCSc1nc(N)c(C(=O)Nc2ccccc2)cc1C#N	70.5*	6.3	-4.2	-0.2	-1.4
CC(=O)Nc1ccc(Nc2cc(C)nc3c(-c4ccc(Cl)cc4)cnn23)cc1	75.5*	-0.6	9.0	5.9	8.4
COc1ccc(C(C(=O)NC2CCCC2)N(C(=O)c2snc(-c3ccc(F)cc3)c2N)c2ccc(F)cc2)cc1 (stereo not given)	46.6	7.3	-2.6	7.2	-6.4
Cc1ccc(NNC(=O)C(O)(c2cccc(C(F)(F)F)c2)c2cccc(C(F)(F)F)c2)cc1	106.9*	-1.4	-0.1	-0.3	-12.7
O=C(Cn1cc(C(F)(F)F)ccc1=O)Nc1ccc2c(c1)OCO2	·	·	-2.0	·	-7.9
CCOC(=O)c1sc(NC(=O)CSc2nccc(C)n2)c(C#N)c1C	38.1	0.6	3.2	-2.2	-5.9
COCCOC1CCN(C(=O)c2cc(COc3ccc(F)cc3F)on2)CC1	·	-6.5	-0.4	0.1	-6.0
O=c1c2ccccc2c(-c2ccc(O)cc2)nn1-c1cccc(C(F)(F)F)c1	93.7*	2.4	-0.5	0.0	-7.3
Cc1ccc(SCC2(O)CCN(C(=O)c3ccc(Cl)cc3)CC2)cc1	82.2*	-2.9	1.6	-1.3	-4.5
COc1cccc(C2c3c(C)nn(-c4ccc([N+](=O)[O-])cc4)c3N=C3C(=O)Nc4ccccc4N32)c1 (stereo not given)	34.8	4.2	-0.3	13.6	56.5*
Cc1cc(Cl)n2nc(C)c(-c3ccc(Cl)cc3)c2n1	21.0	6.3	21.3*	2.2	14.1
CCc1ccc(CN(C)CC(=O)Nc2ccc3c(c2)CCC3)cc1	91.6*	0.5	0.0	-1.6	-10.0
COc1ccc(C(NC(=O)C2CCN(Cc3ccc(Oc4ccccc4)cc3)CC2)c2ccccn2)cc1 (stereo not given)	·	·	-0.9	·	2.1
Cc1onc(-c2ccccc2)c1C(=O)NC(=S)NNC(=O)c1ccc(O)cc1O	57.2	-0.4	-0.2	-0.4	51.4*
CCOC(=O)C1CCN(c2cc3c(cc2NC(=O)c2ccccc2)n(C)c(=O)n3C)CC1	·	-6.7	-0.4	2.5	65.6*
O=C(Nc1cccnc1)c1c(F)c(F)c(F)c(F)c1F	4.7	-0.2	-0.5	0.2	-2.4
CCOC(=O)[C@]12CCC=C1N(Cc1ccco1)C(=O)[C@H](CC(=O)NCCc1ccccc1OC)C2	·	·	0.0	·	·
COc1ccc(CNc2nc(-c3cccnc3)nn2C(=O)CC(C)C)cc1	83.5*	-4.6	0.5	-0.4	-8.4
CCCCNC(=O)C(C1CCCCC1)N(CCN(C)C)C(=O)CCCN1C(=O)NC(c2ccc(-c3ccccc3)cc2)C(C(=O)OCc2ccccc2)=C1C (stereo not given)	·	40.7*	·	29.8	·
CCCCOC(=O)c1ccc(NC(=O)COC(=O)C2CC2C)cc1 (stereo not given)	·	·	0.9	·	-15.9
C[C@@H]1CN([C@H](C)CO)C(=O)CCCn2nncc2CO[C@H]1CN(C)Cc1cccnc1	·	·	-1.6	·	-1.4
COC(=O)[C@H](Cc1ccccc1)NC(=O)Cn1cnc(C(=O)Nc2ccc(C)c(C)c2)n1	·	0.6	2.1	2.2	-3.6
CCOC(=O)C1=C(C)N=c2s/c(=C\c3ccc(OCC(=O)O)cc3)c(=O)n2C1c1ccccc1 (stereo not given)	·	-6.1	-0.6	-0.8	12.4
